Where “and” joins values, the source holds several entries; their conditions need not be identical. Identical values can stand only once.
Tested on: U2OS
Assay: Multiplex assay against U2OS
Assay type: toxicity, cell-based
Conditions: human, number of replicates 2
In short: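 Live cells carried four stains from seeding: Hoechst33342, BioTracker Green Microtubule Cytoskeleton Dye, MitoTracker Red and Annexin V Alexa Fluor 680. They were imaged on a CQ1 microscope at 37°C and 5% CO2 after compound addition. Using CellPathfinder machine-learning gating, cells were split into Hoechst high-intensity objects or normal cells, normal cells into healthy, pyknosed or fragmented nuclei, and pyknosed cells into mitotic or apoptotic; tubulin, mitochondrial-mass and membrane-permeability phenotypes are per cents of healthy-nucleus cells.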

[1] = 12 h, 1 µM, compound concentration 1 uM
[2] = 12 h, 10 µM, compound concentration 10 uM
[3] = 24 h, 1 µM, compound concentration 1 uM
[4] = 24 h, 10 µM, compound concentration 10 uM
[5] = 48 h, 1 µM, compound concentration 1 uM
[6] = 48 h, 10 µM, compound concentration 10 uM

SMILES: O=C(Nc1ccnc(NC(=O)C2CC2)c1)c1c(Cl)cccc1Cl
- Population Apoptotic (%) [1]: 33% and 84%
- Population Hoechst High Intensity Objects (%) [1]: 0%
- Population Membrane Permeable-Phenotype (%) [1]: 4% and 3%
- Population Mitochondria Different-Phenotype (%) [1]: 0% and 4%
- Population Normal (%) [1]: 100%
- Population Tubulin-Different-Phenotype (%) [1]: 81% and 83%
- Total Cell Count [1]: 114 and 143
- Population Apoptotic (%) [2]: 60% and 58%
- Population Healthy Nuclei (%) [2]: 36% and 74%
- Population Hoechst High Intensity Objects (%) [2]: 0%
- Population Mitochondria Different-Phenotype (%) [2]: 14% and 0%
- Population Mitotic Cells (%) [2]: 40% and 41%
- Population Normal (%) [2]: 100%
- Population Pyknosed Nuclei (%) [2]: 26% and 19%
- Population Tubulin-Different-Phenotype (%) [2]: 71% and 58%
- Population Apoptotic (%) [3]: 60% and 90%
- Population Hoechst High Intensity Objects (%) [3]: 0%
- Population Membrane Permeable-Phenotype (%) [3]: 4% and 3%
- Population Mitochondria Different-Phenotype (%) [3]: 0% and 2%
- Population Normal (%) [3]: 99% and 100%
- Population Pyknosed Nuclei (%) [3]: 3% and 12%
- Population Tubulin-Different-Phenotype (%) [3]: 76% and 90%
- Total Cell Count [3]: 131 and 182
- Population Apoptotic (%) [4]: 66% and 87%
- Population Healthy Nuclei (%) [4]: 32% and 62%
- Population Hoechst High Intensity Objects (%) [4]: 0%
- Population Mitochondria Different-Phenotype (%) [4]: 10% and 0%
- Population Mitotic Cells (%) [4]: 33% and 12%
- Population Normal (%) [4]: 100%
- Population Pyknosed Nuclei (%) [4]: 19% and 29%
- Population Tubulin-Different-Phenotype (%) [4]: 70% and 66%
- Population Apoptotic (%) [5]: 75% and 76%
- Population Healthy Nuclei (%) [5]: 32% and 82%
- Population Hoechst High Intensity Objects (%) [5]: 0%
- Population Membrane Permeable-Phenotype (%) [5]: 5% and 1%
- Population Mitochondria Different-Phenotype (%) [5]: 2% and 1%
- Population Mitotic Cells (%) [5]: 25% and 23%
- Population Normal (%) [5]: 99% and 100%
- Population Pyknosed Nuclei (%) [5]: 3% and 10%
- Population Tubulin-Different-Phenotype (%) [5]: 89% and 92%
- Population Apoptotic (%) [6]: 100% and 80%
- Population Hoechst High Intensity Objects (%) [6]: 0%
- Population Membrane Permeable-Phenotype (%) [6]: 16% and 14%
- Population Mitochondria Different-Phenotype (%) [6]: 16% and 6%
- Population Mitotic Cells (%) [6]: 0% and 20%
- Population Normal (%) [6]: 100% and 99%
- Population Pyknosed Nuclei (%) [6]: 23% and 35%
- Population Tubulin-Different-Phenotype (%) [6]: 50% and 68%

SMILES: CS(=O)(=O)c1ccc(C(=O)Nc2cc(F)cc(COc3cc(F)c(Br)cc3CN3CC[C@H](O)C3)c2)c(Cl)c1.O=CO
- Population Apoptotic (%) [1]: 33% and 58%
- Population Fragmented Nuclei (%) [1]: 2%
- Population Normal (%) [1]: 100%
- Population Apoptotic (%) [2]: 60% and 54%
- Population Normal (%) [2]: 100%
- Population Apoptotic (%) [3]: 82% and 66%
- Population Fragmented Nuclei (%) [3]: 2% and 3%
- Population Normal (%) [3]: 100% and 96%
- Population Apoptotic (%) [4]: 61% and 71%
- Population Normal (%) [4]: 100% and 99%
- Population Apoptotic (%) [5]: 63% and 88%
- Population Fragmented Nuclei (%) [5]: 2% and 1%
- Population Normal (%) [5]: 100%
- Population Apoptotic (%) [6]: 94% and 89%
- Population Normal (%) [6]: 98%

SMILES: COc1ccccc1-c1cc(Nc2cccc(CS(N)(=O)=O)c2)ncn1
- Population Apoptotic (%) [1]: 75% and 86%
- Population Fragmented Nuclei (%) [1]: 13% and 5%
- Population Healthy Nuclei (%) [1]: 75% and 84%
- Population Hoechst High Intensity Objects (%) [1]: 0%
- Population Membrane Permeable-Phenotype (%) [1]: 7% and 3%
- Population Mitochondria Different-Phenotype (%) [1]: 0% and 1%
- Population Mitotic Cells (%) [1]: 25% and 13%
- Population Normal (%) [1]: 100%
- Population Pyknosed Nuclei (%) [1]: 11% and 10%
- Population Tubulin-Different-Phenotype (%) [1]: 62% and 80%
- Population Apoptotic (%) [2]: 63% and 66%
- Population Healthy Nuclei (%) [2]: 82% and 50%
- Population Hoechst High Intensity Objects (%) [2]: 0%
- Population Mitochondria Different-Phenotype (%) [2]: 1% and 0%
- Population Mitotic Cells (%) [2]: 36% and 33%
- Population Normal (%) [2]: 100%
- Population Pyknosed Nuclei (%) [2]: 12% and 13%
- Population Tubulin-Different-Phenotype (%) [2]: 72% and 34%
- Population Apoptotic (%) [3]: 80% and 86%
- Population Healthy Nuclei (%) [3]: 70% and 88%
- Population Hoechst High Intensity Objects (%) [3]: 0%
- Population Membrane Permeable-Phenotype (%) [3]: 2% and 1%
- Population Mitochondria Different-Phenotype (%) [3]: 2% and 0%
- Population Mitotic Cells (%) [3]: 20% and 13%
- Population Normal (%) [3]: 100%
- Population Pyknosed Nuclei (%) [3]: 8% and 7%
- Population Tubulin-Different-Phenotype (%) [3]: 51% and 77%
- Population Apoptotic (%) [4]: 80%
- Population Healthy Nuclei (%) [4]: 79% and 62%
- Population Hoechst High Intensity Objects (%) [4]: 0%
- Population Mitochondria Different-Phenotype (%) [4]: 1% and 11%
- Population Mitotic Cells (%) [4]: 19% and 20%
- Population Normal (%) [4]: 100%
- Population Pyknosed Nuclei (%) [4]: 16% and 18%
- Population Tubulin-Different-Phenotype (%) [4]: 76% and 50%
- Population Apoptotic (%) [5]: 75% and 83%
- Population Fragmented Nuclei (%) [5]: 13% and 4%
- Population Healthy Nuclei (%) [5]: 77% and 88%
- Population Hoechst High Intensity Objects (%) [5]: 0%
- Population Membrane Permeable-Phenotype (%) [5]: 8% and 1%
- Population Mitochondria Different-Phenotype (%) [5]: 0%
- Population Mitotic Cells (%) [5]: 25% and 16%
- Population Normal (%) [5]: 100%
- Population Pyknosed Nuclei (%) [5]: 9% and 7%
- Population Tubulin-Different-Phenotype (%) [5]: 75% and 78%
- Population Apoptotic (%) [6]: 66% and 77%
- Population Fragmented Nuclei (%) [6]: 18% and 7%
- Population Healthy Nuclei (%) [6]: 60% and 73%
- Population Hoechst High Intensity Objects (%) [6]: 0%
- Population Membrane Permeable-Phenotype (%) [6]: 8% and 6%
- Population Mitochondria Different-Phenotype (%) [6]: 6% and 3%
- Population Mitotic Cells (%) [6]: 33% and 22%
- Population Normal (%) [6]: 100%
- Population Pyknosed Nuclei (%) [6]: 20% and 18%
- Population Tubulin-Different-Phenotype (%) [6]: 55% and 73%

SMILES: O=C1NC(=O)C(c2ccccc2[N+](=O)[O-])=C1Nc1ccc(O)c(Cl)c1
- Population Apoptotic (%) [1]: 100% and 38%
- Population Fragmented Nuclei (%) [1]: 12% and 5%
- Population Healthy Nuclei (%) [1]: 80% and 83%
- Population Hoechst High Intensity Objects (%) [1]: 0%
- Population Membrane Permeable-Phenotype (%) [1]: 0% and 1%
- Population Mitochondria Different-Phenotype (%) [1]: 0%
- Population Normal (%) [1]: 100%
- Population Pyknosed Nuclei (%) [1]: 8% and 10%
- Population Tubulin-Different-Phenotype (%) [1]: 85% and 90%
- Population Apoptotic (%) [2]: 80% and 37%
- Population Fragmented Nuclei (%) [2]: 9% and 5%
- Population Healthy Nuclei (%) [2]: 68% and 83%
- Population Hoechst High Intensity Objects (%) [2]: 0% and 3%
- Population Membrane Permeable-Phenotype (%) [2]: 6% and 3%
- Population Mitochondria Different-Phenotype (%) [2]: 6% and 0%
- Population Normal (%) [2]: 100% and 96%
- Population Pyknosed Nuclei (%) [2]: 22% and 10%
- Population Tubulin-Different-Phenotype (%) [2]: 73% and 92%
- Total Cell Count [2]: 22
- Population Apoptotic (%) [3]: 40% and 37%
- Population Healthy Nuclei (%) [3]: 67% and 86%
- Population Hoechst High Intensity Objects (%) [3]: 0%
- Population Membrane Permeable-Phenotype (%) [3]: 4% and 2%
- Population Mitochondria Different-Phenotype (%) [3]: 0%
- Population Mitotic Cells (%) [3]: 60% and 62%
- Population Normal (%) [3]: 100%
- Population Pyknosed Nuclei (%) [3]: 14% and 10%
- Population Tubulin-Different-Phenotype (%) [3]: 73% and 92%
- Population Apoptotic (%) [4]: 66% and 31%
- Population Fragmented Nuclei (%) [4]: 8% and 5%
- Population Healthy Nuclei (%) [4]: 73% and 84%
- Population Hoechst High Intensity Objects (%) [4]: 0%
- Population Membrane Permeable-Phenotype (%) [4]: 4% and 1%
- Population Mitochondria Different-Phenotype (%) [4]: 4% and 0%
- Population Mitotic Cells (%) [4]: 33% and 68%
- Population Normal (%) [4]: 100% and 99%
- Population Pyknosed Nuclei (%) [4]: 17% and 10%
- Population Tubulin-Different-Phenotype (%) [4]: 84% and 95%
- Population Apoptotic (%) [5]: 71% and 55%
- Population Fragmented Nuclei (%) [5]: 9% and 3%
- Population Healthy Nuclei (%) [5]: 80% and 90%
- Population Hoechst High Intensity Objects (%) [5]: 0%
- Population Membrane Permeable-Phenotype (%) [5]: 1%
- Population Mitochondria Different-Phenotype (%) [5]: 0%
- Population Mitotic Cells (%) [5]: 28% and 44%
- Population Normal (%) [5]: 100%
- Population Pyknosed Nuclei (%) [5]: 10% and 5%
- Population Tubulin-Different-Phenotype (%) [5]: 86% and 93%
- Population Apoptotic (%) [6]: 22% and 31%
- Population Fragmented Nuclei (%) [6]: 5% and 7%
- Population Healthy Nuclei (%) [6]: 77% and 85%
- Population Hoechst High Intensity Objects (%) [6]: 0% and 2%
- Population Membrane Permeable-Phenotype (%) [6]: 2% and 0%
- Population Mitochondria Different-Phenotype (%) [6]: 2% and 0%
- Population Mitotic Cells (%) [6]: 77% and 68%
- Population Normal (%) [6]: 100% and 97%
- Population Pyknosed Nuclei (%) [6]: 16% and 7%
- Population Tubulin-Different-Phenotype (%) [6]: 92% and 98%

Reference: ChEMBL document CHEMBL5303300, “EUbOPEN Chemogenomics Library - Multiplex” (2023)
